In ChEMBL document CHEMBL5120825, “The azulene scaffold from a medicinal chemist's perspective: Physicochemical and in vitro parameters relevant for drug discovery” (Eur J Med Chem, 2022):
Values after ≈ are worked out from the molar mass of the structure shown.

Legend:
[1] = Aqueous solubility of the compound at pH 6.8 incubated for 24 hrs under shaking condition by LC-UV analysis; format: physicochemical; conditions: aqueous medium
Method in brief: (§1)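 The highest concentration tested was 250 μM, so results are capped at that level. Values are reported in µg/ml.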

[2] = Aqueous solubility of the compound at pH 2.2 incubated for 24 hrs under shaking condition by LC-UV analysis; format: physicochemical; conditions: aqueous medium; method in brief: as §1
[3] = Lipophilicity, logP of the compound; format: physicochemical; conditions: octanol/water
[4] = Metabolic stability in human liver microsomes assessed as hepatic blood flow at 1 uM preincubated with compound followed by NADPH addition by LC-MS/MS analysis; format: ADME, Microsome; conditions: read-out: QH
[5] = Octanol-water partition coefficient, logD of the compound at pH 11 by HPLC analysis; format: physicochemical
[6] = Aqueous solubility of the compound at pH 4.5 incubated for 24 hrs under shaking condition by LC-UV analysis; format: physicochemical; conditions: aqueous medium; method in brief: as §1
[7] = Octanol-water partition coefficient, logD of the compound at pH 2 by HPLC analysis; format: physicochemical
[8] = Permeability of the compound at pH 7.4 by PAMPA assay; format: ADME; conditions: read-out: permeability

O=C(Nc1ccc2ccccc2c1)c1cccnc1 showed a solubility thermodynamic at 24 h [1] of 4 µg/mL (≈ 16.1 µM), a solubility thermodynamic at 24 h [2] greater than 50 µg/mL and a logP ([3]; read-out: logP) of 2.4. The hepatic extraction ratio at 1 µM [4] was 0.67, the logD ([5]; read-out: logD) was 2.4 and the solubility thermodynamic at 24 h [6] was 6 µg/mL (≈ 24.2 µM). For the same compound, the logD ([7]; read-out: logD) was 1.4.
For NC(=O)C1CCN(C(=O)c2cccc3ccccc23)CC1, the solubility thermodynamic at 24 h [1] was greater than 71 µg/mL, the solubility thermodynamic at 24 h [2] was greater than 70 µg/mL and the logP [3] was 0.8. It also gave a hepatic extraction ratio at 1 µM [4] of less than 0.23, a logD ([5]; read-out: logD) of 0.8 and a Papp [8] of 0.2 ×10⁻⁶ cm/s. The solubility thermodynamic at 24 h [6] was greater than 71 µg/mL and the logD [7] was 1.3.
For COC(=O)c1ccc2[nH]cc(C(=O)c3ccccc3)c2c1, the solubility thermodynamic at 24 h [1] was less than 1 µg/mL, the solubility thermodynamic at 24 h [2] was less than 1 µg/mL and the logP [3] was 2.5. For the same compound, the logD ([5]; read-out: logD) was 2.5, the Papp [8] was 2.8 ×10⁻⁶ cm/s and the solubility thermodynamic at 24 h [6] was less than 1 µg/mL. It also gave a logD [7] of 2.9.
In the case of COC(=O)c1ccc2c(C(=O)c3ccccc3)cc(C(=O)c3ccccc3)c-2cc1, the solubility thermodynamic at 24 h [1] is reported as less than 1 µg/mL, the solubility thermodynamic at 24 h [2] is reported as less than 1 µg/mL and the logP ([3]; read-out: logP) is reported as 5.5. The logD ([5]; read-out: logD) was 5.5, the Papp [8] was 0.3 ×10⁻⁶ cm/s and the solubility thermodynamic at 24 h [6] was less than 1 µg/mL. It also gave a logD ([7]; read-out: logD) of 5.6.
Compound COC(=O)c1ccc2ccc(C(=O)c3ccccc3)c-2cc1 has a solubility thermodynamic at 24 h [1] of less than 1 µg/mL, a solubility thermodynamic at 24 h [2] of less than 1 µg/mL and a logP ([3]; read-out: logP) of 4.7. It also gave a logD ([5]; read-out: logD) of 4.7, a Papp [8] of 0.1 ×10⁻⁶ cm/s and a solubility thermodynamic at 24 h [6] of less than 1 µg/mL. For the same compound, the logD ([7]; read-out: logD) was 4.8.
For O=C(NCCc1cnc[nH]1)c1ccc2ccc(C(=O)c3ccccc3)c-2cc1, the solubility thermodynamic at 24 h [1] was less than 1 µg/mL, the solubility thermodynamic at 24 h [2] was greater than 77 µg/mL and the logP ([3]; read-out: logP) was 2.3. The hepatic extraction ratio at 1 µM [4] was 0.41, the logD ([5]; read-out: logD) was 2.3 and the Papp [8] was 0.3 ×10⁻⁶ cm/s. For the same compound, the solubility thermodynamic at 24 h [6] was 57 µg/mL (≈ 154 µM) and the logD ([7]; read-out: logD) was 1.3.
With Cn1c(NC(=O)Cn2ccccc2=O)cc2ccccc21 the solubility thermodynamic at 24 h [1] was 3 µg/mL (≈ 10.7 µM), the logP [3] was 1.1 and the hepatic extraction ratio at 1 µM [4] was less than 0.23. For the same compound, the logD [5] was 1.5, the Papp [8] was 3.3 ×10⁻⁶ cm/s and the logD [7] was 1.5.
With O=C(Cn1ccccc1=O)Nc1cc2ccccc2[nH]1 the solubility thermodynamic at 24 h [1] was greater than 67 µg/mL, the solubility thermodynamic at 24 h [2] was greater than 60 µg/mL and the logP [3] was 0.4. It also gave a hepatic extraction ratio at 1 µM [4] of less than 0.23, a logD [5] of 1 and a Papp [8] of 0.1 ×10⁻⁶ cm/s. It also gave a solubility thermodynamic at 24 h [6] greater than 67 µg/mL and a logD [7] of 1.
For c1ccc2cc(CN3CCCCC3)ccc2c1, the solubility thermodynamic at 24 h [1] was 27 µg/mL (≈ 120 µM), the solubility thermodynamic at 24 h [2] was 34 µg/mL (≈ 151 µM) and the logP ([3]; read-out: logP) was greater than 5.5. It also gave a hepatic extraction ratio at 1 µM [4] of 0.72, a logD ([5]; read-out: logD) greater than 5.5 and a Papp [8] of 4.6 ×10⁻⁶ cm/s. For the same compound, the solubility thermodynamic at 24 h [6] was 30 µg/mL (≈ 133 µM) and the logD ([7]; read-out: logD) was 0.9.
With COC(=O)c1ccc2c(C(=O)N(C)C)cn(C)c2c1 the solubility thermodynamic at 24 h [1] was 49 µg/mL (≈ 188 µM), the solubility thermodynamic at 24 h [2] was 50 µg/mL (≈ 192 µM) and the logP [3] was 1.4. For the same compound, the hepatic extraction ratio at 1 µM [4] was 0.82, the logD [5] was 1.9 and the Papp [8] was 4.2 ×10⁻⁶ cm/s. The solubility thermodynamic at 24 h [6] was greater than 52 µg/mL and the logD [7] was 1.9.
With COC(=O)c1ccc2c(C(=O)Nc3ccccc3)cn(C)c2c1 the solubility thermodynamic at 24 h [1] was less than 1 µg/mL, the solubility thermodynamic at 24 h [2] was less than 1 µg/mL and the logP [3] was 2.9. The logD [5] was 3.4, the Papp [8] was 2.2 ×10⁻⁶ cm/s and the solubility thermodynamic at 24 h [6] was less than 1 µg/mL. It also gave a logD [7] of 3.4.
CN1CCN(C(=O)c2ccc3c(c2)c(C(=O)c2ccccc2)cn3C)CC1 gave a solubility thermodynamic at 24 h [1] of 68 µg/mL (≈ 188 µM), a solubility thermodynamic at 24 h [2] of 78 µg/mL (≈ 216 µM) and a logP ([3]; read-out: logP) of 2. The hepatic extraction ratio at 1 µM [4] was less than 0.23, the logD ([5]; read-out: logD) was 2 and the Papp [8] was 1.9 ×10⁻⁶ cm/s. It also gave a solubility thermodynamic at 24 h [6] of 76 µg/mL (≈ 210 µM) and a logD ([7]; read-out: logD) of 0.7.
For COC(=O)c1ccc2c(c1)c(C(=O)c1ccccc1)cn2C(=O)c1ccccc1, the solubility thermodynamic at 24 h [1] was less than 1 µg/mL, the solubility thermodynamic at 24 h [2] was less than 1 µg/mL and the logP ([3]; read-out: logP) was 5.2. For the same compound, the logD ([5]; read-out: logD) was 5.2, the Papp [8] was 1.3 ×10⁻⁶ cm/s and the solubility thermodynamic at 24 h [6] was less than 1 µg/mL. It also gave a logD ([7]; read-out: logD) of 5.2.
For COC(=O)c1ccc2ccc(C(=O)Nc3ccccc3)c-2cc1, the solubility thermodynamic at 24 h [1] was less than 1 µg/mL, the solubility thermodynamic at 24 h [2] was less than 1 µg/mL and the logP ([3]; read-out: logP) was 3.8. For the same compound, the logD ([5]; read-out: logD) was 4, the Papp [8] was 0.4 ×10⁻⁶ cm/s and the solubility thermodynamic at 24 h [6] was less than 1 µg/mL. For the same compound, the logD ([7]; read-out: logD) was 4.
O=C(NCc1cccnc1)c1ccc2ccc(C(=O)c3ccccc3)c-2cc1 showed a solubility thermodynamic at 24 h [1] of less than 1 µg/mL, a solubility thermodynamic at 24 h [2] of 70 µg/mL (≈ 191 µM) and a logP ([3]; read-out: logP) of 3. For the same compound, the hepatic extraction ratio at 1 µM [4] was 0.46, the logD ([5]; read-out: logD) was 1.4 and the Papp [8] was 2.4 ×10⁻⁶ cm/s. The solubility thermodynamic at 24 h [6] was less than 1 µg/mL and the logD ([7]; read-out: logD) was 1.4.
With Cn1cc(C(=O)c2ccccc2)c2cc(C(=O)NCCc3cnc[nH]3)ccc21 the solubility thermodynamic at 24 h [1] was 72 µg/mL (≈ 193 µM), the solubility thermodynamic at 24 h [2] was 84 µg/mL (≈ 226 µM) and the logP ([3]; read-out: logP) was 1.5. The hepatic extraction ratio at 1 µM [4] was 0.23, the logD ([5]; read-out: logD) was 1.5 and the Papp [8] was 0.1 ×10⁻⁶ cm/s. It also gave a solubility thermodynamic at 24 h [6] of 107 µg/mL (≈ 287 µM) and a logD ([7]; read-out: logD) of 0.9.
Work on CN(C)C(=O)Cc1ccc2ccn(C)c2c1 yielded a solubility thermodynamic at 24 h [1] greater than 53 µg/mL, a solubility thermodynamic at 24 h [2] greater than 54 µg/mL and a logP ([3]; read-out: logP) of 1.7. The hepatic extraction ratio at 1 µM [4] was less than 0.23, the logD ([5]; read-out: logD) was 1.7 and the Papp [8] was 7.6 ×10⁻⁶ cm/s. It also gave a solubility thermodynamic at 24 h [6] greater than 53 µg/mL and a logD ([7]; read-out: logD) of 1.9.
